How the values were obtained:
[1] = biological target: T1, KCC2 (Homo sapiens, UniProt Q9H2X9); assay: Tl influx assay in KCC2-transfected HEK293 cells; assay type: cell-based; settings: 10 μM, versus control DMSO, mean ± SEM
T1 sequence (Q9H2X9 1-1139): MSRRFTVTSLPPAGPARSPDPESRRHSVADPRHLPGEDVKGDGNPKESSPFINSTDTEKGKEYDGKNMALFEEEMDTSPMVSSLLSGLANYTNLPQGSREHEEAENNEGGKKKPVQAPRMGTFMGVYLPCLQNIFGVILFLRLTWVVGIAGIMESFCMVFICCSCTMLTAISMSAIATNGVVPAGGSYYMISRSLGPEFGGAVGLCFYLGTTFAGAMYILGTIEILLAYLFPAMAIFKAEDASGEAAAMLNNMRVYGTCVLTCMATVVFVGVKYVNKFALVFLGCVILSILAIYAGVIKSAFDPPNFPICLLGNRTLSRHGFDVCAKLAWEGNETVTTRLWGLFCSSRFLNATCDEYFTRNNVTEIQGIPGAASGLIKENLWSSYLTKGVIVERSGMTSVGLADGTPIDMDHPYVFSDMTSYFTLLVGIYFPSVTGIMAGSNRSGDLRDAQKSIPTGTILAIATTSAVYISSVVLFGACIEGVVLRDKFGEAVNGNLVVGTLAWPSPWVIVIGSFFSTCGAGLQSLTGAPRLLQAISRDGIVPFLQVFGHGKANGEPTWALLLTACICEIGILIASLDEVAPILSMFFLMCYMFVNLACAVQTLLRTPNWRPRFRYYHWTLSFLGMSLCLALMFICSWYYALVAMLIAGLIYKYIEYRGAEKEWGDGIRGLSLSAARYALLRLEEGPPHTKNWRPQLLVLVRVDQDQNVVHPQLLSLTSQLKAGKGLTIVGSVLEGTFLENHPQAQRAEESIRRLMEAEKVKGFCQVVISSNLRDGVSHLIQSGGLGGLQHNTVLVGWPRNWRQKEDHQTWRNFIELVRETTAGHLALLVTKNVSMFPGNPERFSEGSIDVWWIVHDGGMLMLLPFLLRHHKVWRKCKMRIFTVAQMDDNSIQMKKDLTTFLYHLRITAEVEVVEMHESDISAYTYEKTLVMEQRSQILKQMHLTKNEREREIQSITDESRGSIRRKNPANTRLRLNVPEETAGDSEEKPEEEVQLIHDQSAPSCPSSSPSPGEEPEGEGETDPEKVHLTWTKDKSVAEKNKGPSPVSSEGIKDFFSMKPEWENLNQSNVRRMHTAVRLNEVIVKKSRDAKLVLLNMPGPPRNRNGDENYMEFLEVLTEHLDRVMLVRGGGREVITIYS
Summary of the method: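 KCC2 (in PRK5)- or mock-transfected HEK293 cells were loaded for 1 h with Tl-sensitive dye (1:1,000) and probenecid (1:100) in Cl−-free hypotonic solution, washed, then treated with test compound with 100 μM ouabain. Fluorescence (ex 485/em 535 nm) was read for 20 s baseline, 20 s after TlSO4 (2 mM final), then 60 s after NaCl (74 mM final). Mock ΔF/F0 (last 10 s) was subtracted; fluorescence increase is expressed as % of DMSO control.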

[2] = biological target: T2, NKCC2 (Homo sapiens, UniProt Q13621); assay: Cl− influx assay in NKCC2-transfected HEK293 cells; assay type: cell-based; settings: HEK293, read-out: NKCC2 inhibition
T2 sequence (Q13621 1-1099): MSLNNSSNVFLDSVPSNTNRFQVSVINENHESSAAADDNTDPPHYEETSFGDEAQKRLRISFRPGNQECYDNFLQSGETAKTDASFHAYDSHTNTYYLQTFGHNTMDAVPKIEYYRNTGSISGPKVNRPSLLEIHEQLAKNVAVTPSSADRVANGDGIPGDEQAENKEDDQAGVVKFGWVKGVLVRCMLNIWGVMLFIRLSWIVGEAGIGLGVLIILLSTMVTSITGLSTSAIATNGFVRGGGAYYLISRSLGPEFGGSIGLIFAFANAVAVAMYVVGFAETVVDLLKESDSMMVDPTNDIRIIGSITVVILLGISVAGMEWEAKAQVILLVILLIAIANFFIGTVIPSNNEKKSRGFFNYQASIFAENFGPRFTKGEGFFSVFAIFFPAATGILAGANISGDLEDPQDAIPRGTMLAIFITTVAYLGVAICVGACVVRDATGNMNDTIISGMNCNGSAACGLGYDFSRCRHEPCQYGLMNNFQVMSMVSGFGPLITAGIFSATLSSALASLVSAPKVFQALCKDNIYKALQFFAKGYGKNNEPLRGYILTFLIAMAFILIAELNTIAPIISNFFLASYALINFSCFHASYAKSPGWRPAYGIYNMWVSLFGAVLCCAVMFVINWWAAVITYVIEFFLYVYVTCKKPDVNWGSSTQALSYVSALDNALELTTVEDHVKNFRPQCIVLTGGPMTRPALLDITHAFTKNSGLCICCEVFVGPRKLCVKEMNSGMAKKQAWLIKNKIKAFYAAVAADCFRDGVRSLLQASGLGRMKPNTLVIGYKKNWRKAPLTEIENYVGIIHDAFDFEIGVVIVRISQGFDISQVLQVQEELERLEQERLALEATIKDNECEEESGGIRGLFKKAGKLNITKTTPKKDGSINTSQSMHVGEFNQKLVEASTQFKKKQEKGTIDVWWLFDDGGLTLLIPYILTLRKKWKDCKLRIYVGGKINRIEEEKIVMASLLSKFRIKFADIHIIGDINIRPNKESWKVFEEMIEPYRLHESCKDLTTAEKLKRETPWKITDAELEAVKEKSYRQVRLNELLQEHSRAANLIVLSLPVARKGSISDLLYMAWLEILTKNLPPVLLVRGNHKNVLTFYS
Summary of the method: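 HEK293 cells were co-transfected by lipofection with NKCC2 (in PRK5) or empty vector plus membrane-tagged Cl−-sensitive YFP, replated after 4 h, and assayed at 48 h. Test compound (10 or 100 μM) was applied for 30 min in Cl−-free hypotonic HEPES buffer, pH 7.4. Fluorescence (ex 485/em 535 nm) was read for 20 s baseline and 60 s after NaCl (74 mM final). Fluorescence decrease is expressed as % of DMSO control; four independent experiments, mean ± SEM.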

[3] = test system: 3DIV hippocampal mouse neurons; assay: Ca2+ influx assay upon GABA application in immature; assay type: cell-based; settings: for Ca2+ influx upon GABA application: 10, 100 μM, GABA 100 μM, compared with DMSO-treated controls; for cell viability (fluorescence level upon KCl application): KCl 90 mM, 3DIV neurons
[4] = test system: GABAA receptors; assay: Voltage-clamp recordings of GABA-evoked currents in neuronal cultures; assay type: cell-based; settings: 10 μM bath application; 12–20 DIV hippocampal mouse neurons
Summary of the method: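 Cultured hippocampal mouse neurons at DIV12–20 were voltage-clamped at 22–24°C in extracellular solution. GABA-evoked currents (average of five sweeps) were recorded before and after bath application of test compound (10 μM). Cells with access resistance >25 MΩ or with >20% variation in GABA-current peak were excluded. Signals were sampled at 20 kHz and low-pass filtered at 10 kHz.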

[5] = test system: WT and Ts65Dn hippocampal neurons; assay: MQAE Cl− imaging in neuronal cultures; assay type: cell-based, mouse; settings: 10 μM
Summary of the method: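 Hippocampal neurons from P2 WT and Ts65Dn pups were cultured on poly-L-lysine coverslips in Neurobasal-A/B-27. At 15 DIV they were loaded with 5 mM MQAE plus test compound (10 μM) or DMSO for 30 min at 37°C. Coverslips were then perfused with extracellular solution (pH 7.4) containing compound for 5 min at 25°C and imaged by confocal microscopy.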

[6] = test system: Ts65Dn mice and WT littermates; assay: Diuresis analysis in Ts65Dn mice and WT littermates; assay type: in vivo, mouse; settings: 0.2 mg kg−1 IP; adult WT and Ts65Dn mice; relative to vehicle
Summary of the method: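 Adult (P60–120) Ts65Dn mice and WT littermates of both sexes received one i.p. dose of vehicle or test compound at 0.2 mg/kg. The dose was given from a 1 mg/mL DMSO stock diluted in PBS to 0.02 mg/mL and injected at 10 μL/g. Urine volume was collected for 2 h, after which mice were returned to home cages.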

[7] = test system: VPA mice and controls; assay: Diuresis analysis in VPA mice and controls; assay type: in vivo, mouse; settings: 0.2 mg kg−1 IP; young adult control and VPA mice; relative to vehicle
Summary of the method: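 VPA-model offspring were from C57BL/6J dams given 600 mg/kg VPA i.p. in PBS at gestational day 12.5; controls were included. Mice of both sexes received one i.p. dose of vehicle or test compound at 0.2 mg/kg, from a 1 mg/mL DMSO stock diluted in PBS to 0.02 mg/mL and injected at 10 μL/g. Urine volume was collected for 120 min.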

[8] = test system: valproic acid (VPA) mouse model of ASD; assay: Male-female interaction test in VPA mice; assay type: in vivo; settings: 0.2 mg kg−1 IP daily, chronic
Summary of the method: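 Male VPA-model mice (6–8 weeks) and controls were dosed i.p. daily with vehicle or test compound at 0.2 mg/kg, with testing 1 h post-injection after at least 1 week of treatment. Each male was placed alone in a cage and habituated for 5 min. An unfamiliar C57BL/6J female was then introduced, and behavior was recorded for 5 min and scored blind.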

[9] = test system: valproic acid (VPA) mouse model of ASD; assay: Marble burying test in VPA mice; assay type: in vivo; settings: 0.2 mg kg−1 IP daily, chronic
Summary of the method: (§1)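 Male VPA-model mice (prenatal VPA 600 mg/kg i.p. at gestational day 12.5) and controls, 6–8 weeks old, were randomized to vehicle (2% DMSO in saline) or test compound 0.2 mg/kg i.p. daily for 21–28 days. Tests started after 1 week of treatment, 1 h post-injection, and were video-scored manually by a blind operator.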

[10] = test system: valproic acid (VPA) mouse model of ASD; assay: Grooming test in VPA mice; assay type: in vivo; settings: 0.2 mg kg−1 IP daily, chronic
Summary of the method: as §1

SMILES	KCC2 inhibition [1] [%]	inhibition at 10 µM [2] [%]	Ca2+ influx upon GABA application [3]	level of alleged NKCC1 inhibition in the Ca2+ influx assay compared with the Cl− influx assay ([3]; 10 and 100 μM)	cell viability (fluorescence level upon KCl application) [3]	inhibitory activity on GABAA receptors (GABA-evoked currents) [4]	[Cl−]i in wild-type (WT) neurons ([5]; 15 DIV WT neurons)	[Cl−]i in Ts65Dn neurons ([5]; mature (15 DIV) Ts65Dn neurons)	diuretic effect (urine volume for 2 h) [6]	diuretic effect (urine volume for 2 h) [7]	sociability during male-female interaction [8]	repetitive behaviors in the marble burying test [9]	repetitive behaviors in the grooming task [10]
CCCC[C@]1(C2CCCC2)Cc2cc(OCC(=O)O)c(Cl)c(Cl)c2C1=O [DIOA, R-(+)-[(2-n-Butyl-6,7-dichloro-2-cyclopentyl-2,3-dihydro-1-oxo-1H-inden-5-yl)oxy]acetic acid]	37.6 ± 6.7												
CCCCNc1cc(C(=O)O)cc(S(N)(=O)=O)c1Oc1ccccc1 [bumetanide]		82.7 ± 20.4	significantly reduced	corresponded to the levels obtained for the Cl^− influx assay	without affecting the cell viability	this was not the case	without significantly affecting	restored aberrant [Cl^−]i to physiological levels	significantly increased the urine volume	significantly increased the urine volume	rescued poor sociability	significantly reduced repetitive behaviors	non-significant trend toward WT levels
NS(=O)(=O)c1cc(C(=O)O)c(NCc2ccco2)cc1Cl [furosemide]			significantly reduced		without affecting the cell viability	variable inhibitory activity							

From article PMC7427514 (Chem, 2020)
